MT stabilize HCS = stabilizes microtubules in HeLa cells | % tubulin-high responders, % at 10 µM | actives 0.83% (n = 200,000) | HeLa tubulin immunostaining HCS, 24 h; share of cells brighter than vehicle mean+2SD;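 active = plate Z-score above 3 for both tubulin-high and condensed-nucleus cell shares, with cell loss under 80%, at 10 µM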;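 also: anti alpha tubulin signal scored within the nucleus-defined area of each cell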
Ba/F3 V617F tox = lowers viability of Ba/F3 cells expressing EpoR and JAK2V617F. ATP luminescence. inhibition, % at 5.6 µM. actives 1.1% (n = 220,000). AID 1446;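 active = inhibition above the campaign mean plus 3 SD over all tested compounds, cut at about 24% in these data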;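 also: cytokine-independent growth of Ba/F3 cells driven by EpoR plus mutant JAK2; 0% = DMSO-treated cells and 100% = JAK inhibitor I control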
IEC-6 cytotox = counter-screen for KLF5 inhibitors: cytotoxicity in IEC-6 cells. IEC-6 cytotoxicity, luminescence viability. inhibition, % at 5 µM. actives 0.78% (n = 290,000); in the data active = inhibition above about 22%;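 also: 0% = plate median of test compound wells and 100% = cytotoxic reference compound wells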
APP transl inh = APP translation inhibition. AID 1285. inhibition, % at 2 µM. SH-SY5Y APP 5'UTR-luciferase reporter, luminescence. actives 0.82% (n = 190,000);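 active = inhibition above a set limit, derived from the sample mean plus 3 SD, cut at about 45% in these data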
b-catenin transl = modulators of beta-catenin nuclear translocation | actives 0.3% (n = 190,000) | HeLa beta-catenin nuclear translocation, immunofluorescence imaging | nuclear translocation activity, % at 5 µM;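 active = nuclear translocation activity above 50% at 5 µM, with a well cell count of 50 or more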;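 also: per-cell ratio of nuclear to cytoplasmic median beta-catenin stain intensity; plate controls were DMSO negative control for no effect and GSK-3 inhibitor IX positive control for full effect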
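Test system: human HeLa cell line; Doses: 5 µM primary, 0.02–20 µM confirmation; Incubation: 24 h compound exposure, 37°C; Detection: beta-catenin immunofluorescence imaging with DAPI; Read-out: beta-catenin nuclear/cytoplasmic ratio, % activation.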
BaF3 parental = reduces parental Ba/F3 cell viability, JAK2V617F counter-screen; actives 1.1% (n = 220,000); CellTiter-Glo ATP luminescence; inhibition, % at 5.6 µM;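 active = inhibition above a per-campaign cutoff, the mean inhibition of all tested compounds plus 3 SD, cut at about 27% in these data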;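 also: 0% = DMSO wells and 100% = JAK Inhibitor I control wells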
* marks the source's active call; other numbers are inactive results. A selection: hits, their analogues and other compounds. The true share with any hit is near 2.2%.

What do the screens show for `COc1ccc(/C=C/c2nc3ccccc3n2C)cc1`?
MT stabilize HCS: 2.6; Ba/F3 V617F tox: 26.0*; IEC-6 cytotox: 11.5; APP transl inh: 19.2; b-catenin transl: -2.3; BaF3 parental: 30.8*

Results for CC(=O)Nc1ccc(S(=O)(=O)NCc2ccncc2)cc1 ?
MT stabilize HCS: 0.8; Ba/F3 V617F tox: 32.0*; IEC-6 cytotox: -3.7; APP transl inh: -7.3; b-catenin transl: -0.5; BaF3 parental: 37.0*

Results for CCC(C)c1ccc(NC(=O)N2CCN(C(=O)C3CCCO3)CC2)cc1 (centres undefined) ?
IEC-6 cytotox: -2.2

Results for CC(=O)c1ccc(NC(=S)NC(C)CCc2ccccc2)cc1 (centres undefined) ?
MT stabilize HCS: 1.7; Ba/F3 V617F tox: 3.9; IEC-6 cytotox: -3.7; APP transl inh: -9.0; b-catenin transl: -2.5; BaF3 parental: 2.2

How did O=C(N/N=C/c1cc(Cl)ccc1O)C(=O)Nc1ccccc1OC(F)(F)C(F)F do in these assays?
MT stabilize HCS: 6.6; Ba/F3 V617F tox: -0.2; IEC-6 cytotox: 2.4; APP transl inh: 60.3*; b-catenin transl: 1.4; BaF3 parental: 5.3

What do the screens show for `COc1ccc(/C=N/NC(=O)c2[nH]nc3c2CCc2ccccc2-3)cc1OC`?
MT stabilize HCS: 22.3*; Ba/F3 V617F tox: -1.7; IEC-6 cytotox: -2.4; APP transl inh: 3.4; b-catenin transl: 127.4*; BaF3 parental: 2.8

How did O=C1NC(=S)S/C1=C\C=C\c1ccc([N+](=O)[O-])o1 do in these assays?
Ba/F3 V617F tox: 30.7*; IEC-6 cytotox: -28.4; b-catenin transl: 5.5; BaF3 parental: 8.6

Results for Cc1ccc(C)c(NC(=O)c2cccc(Oc3ccc([N+](=O)[O-])cc3Cl)c2)c1 ?
MT stabilize HCS: 8.1; Ba/F3 V617F tox: -2.1; IEC-6 cytotox: -8.1; APP transl inh: -4.8; b-catenin transl: 62.3*; BaF3 parental: 5.8

How did CCOC(=O)c1c(NC(C)=O)sc2c(O)cccc12 do in these assays?
MT stabilize HCS: 4.5; Ba/F3 V617F tox: 1.1; IEC-6 cytotox: -2.7; APP transl inh: 55.3*; b-catenin transl: 4.6; BaF3 parental: 3.5

Results for CCS(=O)(=O)Nc1ccc(-c2nc3cccnc3s2)cc1 ?
MT stabilize HCS: 5.9; Ba/F3 V617F tox: -0.9; IEC-6 cytotox: 2.6; APP transl inh: -197.3; b-catenin transl: -2.8; BaF3 parental: -1.6

How did O=C(N/N=C/c1cccc(Cl)c1Cl)Nc1ccccc1 do in these assays?
MT stabilize HCS: 1.1; Ba/F3 V617F tox: 4.2; IEC-6 cytotox: 2.7; APP transl inh: -20.1; b-catenin transl: -3.1; BaF3 parental: 5.3

What do the screens show for `C(=C\c1ccccc1)/CSc1nnc(-c2ccccn2)n1Cc1ccco1`?
MT stabilize HCS: 29.0*; Ba/F3 V617F tox: 8.9; IEC-6 cytotox: 20.4; APP transl inh: 18.3; b-catenin transl: 53.2*; BaF3 parental: 15.7

How did CCCc1cc(=O)[nH]c(SCC(=O)N(C)CC(=O)Nc2ccccc2CC)n1 do in these assays?
MT stabilize HCS: 2.9; Ba/F3 V617F tox: 1.2; IEC-6 cytotox: -2.9; APP transl inh: 0.4; b-catenin transl: -0.8; BaF3 parental: 4.8

What do the screens show for `CCN=C1NN=C(c2cc(C)n(CCc3ccccc3)c2C)CS1`?
MT stabilize HCS: 1.8; Ba/F3 V617F tox: 2.6; IEC-6 cytotox: 4.5; APP transl inh: 6.4; BaF3 parental: 2.3

What do the screens show for `Cc1cc2nc(/N=C(\N)NC(=O)C(C)C)nc(C)c2cc1C`?
Ba/F3 V617F tox: 11.6; IEC-6 cytotox: 9.4; b-catenin transl: 2.3; BaF3 parental: 29.5*

How did Nc1nn(-c2ccccc2)c(N)c1N=Nc1ccc2c(c1)OCO2 do in these assays?
MT stabilize HCS: 24.6*; Ba/F3 V617F tox: 77.6*; IEC-6 cytotox: 57.9*; APP transl inh: -91.8; b-catenin transl: 77.8*; BaF3 parental: 64.4*

What do the screens show for `CCN(CC)S(=O)(=O)c1cccc(-c2n[nH]c(=S)n2/N=C/c2ccc(Br)cc2)c1`?
MT stabilize HCS: 1.6; Ba/F3 V617F tox: 2.1; IEC-6 cytotox: -2.8; APP transl inh: 9.8; b-catenin transl: -2.7; BaF3 parental: 94.1*

How did CN1\C(=C/C=C/C=C/C=[N+](C)C)C(C)(C)c2ccccc21 do in these assays?
MT stabilize HCS: 90.5; Ba/F3 V617F tox: 37.9*; IEC-6 cytotox: -6.9; APP transl inh: 10.4; BaF3 parental: 32.9*

How did CC(C)[C@H](NC(=O)[C@@H]1Cc2c([nH]c3ccccc23)C2c3ccccc3C(=O)N21)C(=O)N1CCC[C@@H]1C(=O)O (some centres undefined) do in these assays?
IEC-6 cytotox: -0.8

What do the screens show for `N=c1oc2ccc3ccccc3c2cc1C(N)=S`?
MT stabilize HCS: 4.7; Ba/F3 V617F tox: -2.9; IEC-6 cytotox: -0.3; APP transl inh: -13.1; b-catenin transl: 0.0; BaF3 parental: -1.9

Results for COc1ccc(CCN2C(=O)c3[nH]nc(-c4ccccc4O)c3C2c2cccc(Cl)c2)cc1 (centres undefined) ?
MT stabilize HCS: 19.7*; Ba/F3 V617F tox: 2.6; IEC-6 cytotox: 4.7; APP transl inh: 7.9; b-catenin transl: 3.1; BaF3 parental: 7.3

What do the screens show for `O=C(Nc1ccc(S(=O)(=O)Nc2ncccn2)cc1)c1ccc2ncsc2c1`?
Ba/F3 V617F tox: 1.2; IEC-6 cytotox: -3.9; b-catenin transl: -0.7; BaF3 parental: 0.8

What do the screens show for `O=C(Nc1nc2c(Cl)cccc2s1)c1ccc([N+](=O)[O-])o1`?
IEC-6 cytotox: 6.1

How did Cc1ccc(-n2c(C)cc(/C=C3\SC(=O)NC3=O)c2C)cc1 do in these assays?
IEC-6 cytotox: -14.3

How did COc1ccc(C(=O)N2CCN(C(=O)c3cc(OC)c(OC)c(OC)c3)CC2)cc1 do in these assays?
MT stabilize HCS: 4.0; Ba/F3 V617F tox: -3.1; IEC-6 cytotox: -7.2; APP transl inh: -13.6; BaF3 parental: 5.0

Results for CN1c2ccccc2N(C)C1c1ccc2c(c1)OCO2 ?
MT stabilize HCS: 2.1; Ba/F3 V617F tox: 70.7*; IEC-6 cytotox: 2.5; APP transl inh: -23.8; b-catenin transl: 0.3; BaF3 parental: 60.6*

How did COc1ccc(N(CC(=O)NCc2ccccc2OC)S(=O)(=O)c2ccccc2[N+](=O)[O-])c(OC)c1 do in these assays?
MT stabilize HCS: 2.2; Ba/F3 V617F tox: -2.9; IEC-6 cytotox: -1.6; APP transl inh: -3.6; b-catenin transl: -0.2; BaF3 parental: 2.9

How did CCN(Cc1ccccc1)S(=O)(=O)c1ccc(C(=O)Nc2nnc(C)o2)cc1 do in these assays?
IEC-6 cytotox: 17.0

How did Oc1ccc(CNc2ccccc2F)c2cccnc12 do in these assays?
MT stabilize HCS: 3.2; Ba/F3 V617F tox: 3.1; IEC-6 cytotox: -4.1; APP transl inh: 48.3*; b-catenin transl: -1.2; BaF3 parental: 1.5

Results for CCOn1c(-n2nc(C)cc2C)nc2ccccc2c1=O ?
MT stabilize HCS: 2.3; Ba/F3 V617F tox: -4.1; IEC-6 cytotox: -1.4; APP transl inh: 3.9; b-catenin transl: -4.7; BaF3 parental: -0.2

Compound activity: PubChem BioAssay, several laboratories
